Laboratory results published in publication PMC5604209 (Journal of Cancer, 2017).

Legend:
K562 cells [1] = assay: Cell cycle by propidium; format: cell-based, human; details: 1 nM, 24 hours
Procedure, shortened: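 After 24 h exposure of K562 cells to test compound or DMSO, cells were washed in cold PBS and fixed overnight in ice-cold 70% ethanol. They were stained 1 h at 37 °C in PBS with 0.25 mg/mL RNase and 0.025 mg/mL propidium iodide. Cells were read on a Guava flow cytometer, and G1, S and G2/M fractions were quantified.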

Ba/F3-Bcr-abl^WT = assay: Cell proliferation assay; format: cell-based, murine; details: Mus musculus, 72 h, read-out: Cell growth inhibition IC50
Procedure, shortened: (§1)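 Cells were grown in DMEM or RPMI-1640 with 10% FBS and penicillin/streptomycin at 37 °C, 5% CO2. PBMC were isolated on Ficoll-Paque, and Ba/F3 Bcr-Abl lines were stably transfected. Cells were seeded at low density. DMSO stocks were 3-fold diluted from 10 mM to 0.3 nM, then into serum-free medium before addition. After 72 h, CellTiter-Glo (adherent; RT 10 min) or CellTiter-Blue (suspension; 4 h) was read. IC50 is the mean of three independent duplicate experiments.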

[2] = tested on: phosphorylation of Bcr-Abl and ERK1/2; assay: PK/PD in K562 xenograft model: Western blot of tumor samples; format: in vivo, nude mice; details: single oral dose 15 mg/kg, 2 hours
Procedure, shortened: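 K562 xenografts in nude mice were given a single oral dose of test compound (5 or 15 mg/kg). Tumors were harvested 2 h later, and lysates were probed by Western blot with antibodies to phospho-Bcr-Abl and phospho-ERK1/2.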

[3] = tested on: phosphorylated ERK1/2 and STAT5; assay: Western blot, K562 and KU812 cells; format: cell-based, human
Procedure, shortened: (§2)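 K562 or KU812 cells (1×10⁶ per well) were plated overnight at 37 °C, 5% CO2. They were treated 1 h with a concentration series, or with 100 nM for 0–24 h; 0.1% DMSO served as control. BCA-normalized lysates were run on 10% SDS-PAGE and transferred to PVDF. Blots were blocked in TBS-0.1% Tween-20 with 5% BSA, then probed with phospho-specific primaries (2 h RT or 4 °C overnight) and HRP anti-rabbit (1 h RT). Detection was by ECL.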

HL-60 = assay: Cell proliferation assay; format: cell-based; details: Homo sapiens, HL-60, 72 h, read-out: Cell growth inhibition IC50
Procedure, shortened: as §1

Abl (T315I) = Abl (T315I) (Homo sapiens, UniProt P00519, T315I); assay: HTRF kinase enzyme assay; format: biochemical
Abl enzyme [4] = target: T1, Abl enzyme (Homo sapiens, UniProt P00519); assay: Time-dependent inhibition and reversibility; format: biochemical
phosphorylation of Crkl = assay: Western blot, K562 and KU812 cells; format: cell-based, human; details: 100 nM, 1 hour
Procedure, shortened: as §2

K562 cells [5] = assay: Apoptosis by Annexin V / 7-AAD flow cytometry; format: cell-based, human; details: 10 μM, 24 hours
Procedure, shortened: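 K562 cells treated 24 h at 37 °C with test compound (0.1, 1.0 or 10 μM) or 0.1% DMSO. Cells were washed twice in PBS and resuspended in binding buffer with PE-Annexin V and 7-AAD for 15 min at RT in the dark. They were then diluted in binding buffer and read on a Guava flow cytometer. Early and late apoptotic fractions were scored.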

[6] = Pharmacokinetic studies in rats; format: in vivo; details: female, SD, rat, serum, po, 5 mg/kg
Procedure, shortened: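 Female SD rats (5–6 weeks) received a single 5 mg/kg oral dose. Blood was sampled serially from 2 min to 24 h, and serum was separated by centrifugation and stored at −80 °C. Serum levels were measured by LC-MS/MS, and T1/2, Tmax, Cmax and AUC0-INF were derived.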

KU812 xenograft = assay: KU812 tumor xenograft in nude mice; format: in vivo; details: 30 mg/kg QD; for treated mice with complete tumor regression: p < 0.01
MKN-45 = assay: Cell proliferation assay; format: cell-based; details: Homo sapiens, MKN-45, 72 h, read-out: Cell growth inhibition IC50
Procedure, shortened: as §1

Abl enzyme [7] = target: T1, Abl enzyme; assay: Kinetic mechanism of inhibition versus ATP; format: biochemical
MV-4-11 = assay: Cell proliferation assay; format: cell-based; details: read-out: Cell growth inhibition IC50; MV-4-11, acute myeloid leukemia, 72 hours
Procedure, shortened: as §1

PC-3 = assay: Cell proliferation assay; format: cell-based; details: Homo sapiens, PC-3, 72 h, read-out: Cell growth inhibition IC50
Procedure, shortened: as §1

[8] = target: phosphorylation of Bcr-Abl (Homo sapiens, UniProt P00519+P11274); assay: Western blot, K562 and KU812 cells; format: cell-based; details: for phosphorylation of Bcr-Abl kinase: 1 hour
Procedure, shortened: as §2

Kasumi-1 = assay: Cell proliferation assay; format: cell-based; details: Homo sapiens, Kasumi 1, 72 h, read-out: Cell growth inhibition IC50
Procedure, shortened: as §1

PDGFRβ = PDGFRβ (Homo sapiens, UniProt P09619); assay: HTRF kinase enzyme assay; format: biochemical
Chain of PDGFRβ (P09619 33-1106): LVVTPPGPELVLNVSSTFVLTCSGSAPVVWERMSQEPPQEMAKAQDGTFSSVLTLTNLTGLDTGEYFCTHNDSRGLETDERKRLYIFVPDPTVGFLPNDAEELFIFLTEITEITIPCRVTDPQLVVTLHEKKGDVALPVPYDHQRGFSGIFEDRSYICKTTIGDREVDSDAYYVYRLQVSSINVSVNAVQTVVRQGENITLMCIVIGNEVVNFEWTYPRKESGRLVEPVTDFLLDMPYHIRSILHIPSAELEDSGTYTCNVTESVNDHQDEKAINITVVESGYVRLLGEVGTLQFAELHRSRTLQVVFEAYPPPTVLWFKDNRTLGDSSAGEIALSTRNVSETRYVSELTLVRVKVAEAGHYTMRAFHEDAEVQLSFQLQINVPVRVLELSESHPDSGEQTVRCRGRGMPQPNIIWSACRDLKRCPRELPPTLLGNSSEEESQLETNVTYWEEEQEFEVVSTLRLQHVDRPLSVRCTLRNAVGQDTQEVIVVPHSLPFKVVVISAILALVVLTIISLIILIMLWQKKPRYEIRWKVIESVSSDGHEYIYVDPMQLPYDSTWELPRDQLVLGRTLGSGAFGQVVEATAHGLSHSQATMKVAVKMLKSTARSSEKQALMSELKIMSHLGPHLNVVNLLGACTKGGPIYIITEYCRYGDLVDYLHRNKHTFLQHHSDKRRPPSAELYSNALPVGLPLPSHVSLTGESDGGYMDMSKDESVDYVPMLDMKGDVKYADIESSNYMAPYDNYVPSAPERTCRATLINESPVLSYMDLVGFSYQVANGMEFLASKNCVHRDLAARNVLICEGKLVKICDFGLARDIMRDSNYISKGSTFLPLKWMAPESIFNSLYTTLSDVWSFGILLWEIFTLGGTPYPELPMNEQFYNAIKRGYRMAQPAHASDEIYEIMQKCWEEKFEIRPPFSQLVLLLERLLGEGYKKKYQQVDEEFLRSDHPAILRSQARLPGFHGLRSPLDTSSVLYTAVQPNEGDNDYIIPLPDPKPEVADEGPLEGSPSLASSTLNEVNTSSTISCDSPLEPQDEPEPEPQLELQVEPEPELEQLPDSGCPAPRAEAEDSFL
Procedure, shortened: (§3)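 Recombinant kinases were assayed by HTRF KinEASE-TK in 50 mM HEPES pH 7.0, 0.1 mM Na3VO4, 0.01% BSA, 5 mM MgCl2, 1 mM DTT. Compound was made as an 11-point 3-fold series from a 1 mM DMSO stock and mixed with kinase for 5 min. […] Anti-TK cryptate plus streptavidin-XL665 was added for 1 h at 23 °C before TR-FRET read-out. IC50 is the mean of three independent duplicate runs.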

Abl (WT) = Abl (WT) (Homo sapiens, UniProt P00519); assay: HTRF kinase enzyme assay; format: biochemical
Procedure, shortened: as §3

Ba/F3-Bcr-abl^T315I = assay: Cell proliferation assay; format: cell-based, murine; details: Mus musculus, 72 h, read-out: Cell growth inhibition IC50
Procedure, shortened: as §1

SMMC-7721 = assay: Cell proliferation assay; format: cell-based; details: Homo sapiens, SMMC-7721, 72 h, read-out: Cell growth inhibition IC50
Procedure, shortened: as §1

[9] = tested on: liver CYP450 enzymes (all tested enzymes); assay: Liver CYP450 enzyme inhibition; format: in vitro ADME
K562 xenograft = assay: K562 tumor xenograft in nude mice; format: in vivo; details: for tumor growth inhibition: p < 0.05
Procedure, shortened: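 Female athymic nude mice (5–6 weeks) were implanted subcutaneously in the right flank with K562 cells in 100 µL serum-free medium. Once tumors reached about 150–300 mm³, mice were randomized (10 per group) to vehicle or test compound at 5, 15 or 45 mg/kg by daily oral gavage. Caliper volume (w²×l)/2 and body weight were recorded every 2–3 days. TGI was taken versus vehicle, with t-test.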

EGFR = EGFR (Homo sapiens, UniProt P00533); assay: Kinase enzyme assay; format: biochemical
Chain of EGFR (P00533 25-1210): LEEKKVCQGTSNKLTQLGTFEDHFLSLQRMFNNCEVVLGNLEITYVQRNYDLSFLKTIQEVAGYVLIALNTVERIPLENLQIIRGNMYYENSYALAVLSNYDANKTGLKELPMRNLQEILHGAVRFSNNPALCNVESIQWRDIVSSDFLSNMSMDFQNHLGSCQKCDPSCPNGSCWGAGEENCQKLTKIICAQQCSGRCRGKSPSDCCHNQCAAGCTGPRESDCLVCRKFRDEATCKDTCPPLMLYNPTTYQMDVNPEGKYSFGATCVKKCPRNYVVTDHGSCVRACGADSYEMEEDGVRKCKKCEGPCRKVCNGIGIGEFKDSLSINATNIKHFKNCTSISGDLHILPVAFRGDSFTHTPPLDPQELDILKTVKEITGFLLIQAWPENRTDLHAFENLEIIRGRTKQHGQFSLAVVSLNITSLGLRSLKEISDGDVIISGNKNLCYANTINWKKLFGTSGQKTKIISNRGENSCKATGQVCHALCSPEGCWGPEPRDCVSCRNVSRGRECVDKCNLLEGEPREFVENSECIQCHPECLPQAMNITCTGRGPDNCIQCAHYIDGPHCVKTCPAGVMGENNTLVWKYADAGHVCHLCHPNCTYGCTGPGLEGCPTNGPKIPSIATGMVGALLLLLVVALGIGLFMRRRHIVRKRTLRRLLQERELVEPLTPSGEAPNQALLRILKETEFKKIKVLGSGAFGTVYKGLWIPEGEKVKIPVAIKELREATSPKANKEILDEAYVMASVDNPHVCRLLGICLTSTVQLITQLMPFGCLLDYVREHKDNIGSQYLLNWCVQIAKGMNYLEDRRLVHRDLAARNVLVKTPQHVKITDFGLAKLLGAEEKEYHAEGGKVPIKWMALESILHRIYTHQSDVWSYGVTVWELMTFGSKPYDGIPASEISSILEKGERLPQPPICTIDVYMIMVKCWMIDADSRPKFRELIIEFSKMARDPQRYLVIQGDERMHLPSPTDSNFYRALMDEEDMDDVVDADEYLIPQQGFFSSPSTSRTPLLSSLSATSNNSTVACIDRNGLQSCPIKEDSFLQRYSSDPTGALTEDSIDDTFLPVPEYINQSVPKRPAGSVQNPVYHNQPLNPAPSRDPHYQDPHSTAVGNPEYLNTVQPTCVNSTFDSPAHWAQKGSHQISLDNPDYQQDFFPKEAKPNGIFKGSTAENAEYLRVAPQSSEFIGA

c-Kit = c-Kit (Homo sapiens, UniProt P10721); assay: HTRF kinase enzyme assay; format: biochemical
Chain of c-Kit (P10721 26-976): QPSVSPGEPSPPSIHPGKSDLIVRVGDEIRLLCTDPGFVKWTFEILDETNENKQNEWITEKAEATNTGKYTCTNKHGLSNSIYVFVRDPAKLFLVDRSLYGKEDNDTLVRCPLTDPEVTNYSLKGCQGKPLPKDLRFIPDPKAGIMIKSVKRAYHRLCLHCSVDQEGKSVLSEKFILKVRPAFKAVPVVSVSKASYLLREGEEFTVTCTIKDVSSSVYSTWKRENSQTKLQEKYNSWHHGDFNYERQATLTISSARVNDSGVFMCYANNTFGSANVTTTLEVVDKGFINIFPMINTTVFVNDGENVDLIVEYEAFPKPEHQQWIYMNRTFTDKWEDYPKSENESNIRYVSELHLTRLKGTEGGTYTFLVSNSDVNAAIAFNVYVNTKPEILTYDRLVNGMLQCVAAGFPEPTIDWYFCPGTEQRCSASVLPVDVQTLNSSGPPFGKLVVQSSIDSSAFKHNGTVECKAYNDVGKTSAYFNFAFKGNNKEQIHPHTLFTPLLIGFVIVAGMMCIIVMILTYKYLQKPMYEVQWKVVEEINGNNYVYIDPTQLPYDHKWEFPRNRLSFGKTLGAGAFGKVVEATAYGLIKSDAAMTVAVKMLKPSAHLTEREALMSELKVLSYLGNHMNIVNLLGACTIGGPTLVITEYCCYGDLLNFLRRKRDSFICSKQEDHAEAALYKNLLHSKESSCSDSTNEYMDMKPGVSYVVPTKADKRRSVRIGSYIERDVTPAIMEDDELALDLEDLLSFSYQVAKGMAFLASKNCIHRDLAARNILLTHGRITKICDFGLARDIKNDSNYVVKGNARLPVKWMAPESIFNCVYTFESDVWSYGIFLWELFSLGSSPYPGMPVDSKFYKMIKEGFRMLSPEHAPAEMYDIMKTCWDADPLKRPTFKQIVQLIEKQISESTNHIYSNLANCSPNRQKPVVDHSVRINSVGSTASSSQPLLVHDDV
Procedure, shortened: as §3

VEGFR2 = VEGFR2 (Homo sapiens, UniProt P35968); assay: HTRF kinase enzyme assay; format: biochemical
Chain of VEGFR2 (P35968 20-1356): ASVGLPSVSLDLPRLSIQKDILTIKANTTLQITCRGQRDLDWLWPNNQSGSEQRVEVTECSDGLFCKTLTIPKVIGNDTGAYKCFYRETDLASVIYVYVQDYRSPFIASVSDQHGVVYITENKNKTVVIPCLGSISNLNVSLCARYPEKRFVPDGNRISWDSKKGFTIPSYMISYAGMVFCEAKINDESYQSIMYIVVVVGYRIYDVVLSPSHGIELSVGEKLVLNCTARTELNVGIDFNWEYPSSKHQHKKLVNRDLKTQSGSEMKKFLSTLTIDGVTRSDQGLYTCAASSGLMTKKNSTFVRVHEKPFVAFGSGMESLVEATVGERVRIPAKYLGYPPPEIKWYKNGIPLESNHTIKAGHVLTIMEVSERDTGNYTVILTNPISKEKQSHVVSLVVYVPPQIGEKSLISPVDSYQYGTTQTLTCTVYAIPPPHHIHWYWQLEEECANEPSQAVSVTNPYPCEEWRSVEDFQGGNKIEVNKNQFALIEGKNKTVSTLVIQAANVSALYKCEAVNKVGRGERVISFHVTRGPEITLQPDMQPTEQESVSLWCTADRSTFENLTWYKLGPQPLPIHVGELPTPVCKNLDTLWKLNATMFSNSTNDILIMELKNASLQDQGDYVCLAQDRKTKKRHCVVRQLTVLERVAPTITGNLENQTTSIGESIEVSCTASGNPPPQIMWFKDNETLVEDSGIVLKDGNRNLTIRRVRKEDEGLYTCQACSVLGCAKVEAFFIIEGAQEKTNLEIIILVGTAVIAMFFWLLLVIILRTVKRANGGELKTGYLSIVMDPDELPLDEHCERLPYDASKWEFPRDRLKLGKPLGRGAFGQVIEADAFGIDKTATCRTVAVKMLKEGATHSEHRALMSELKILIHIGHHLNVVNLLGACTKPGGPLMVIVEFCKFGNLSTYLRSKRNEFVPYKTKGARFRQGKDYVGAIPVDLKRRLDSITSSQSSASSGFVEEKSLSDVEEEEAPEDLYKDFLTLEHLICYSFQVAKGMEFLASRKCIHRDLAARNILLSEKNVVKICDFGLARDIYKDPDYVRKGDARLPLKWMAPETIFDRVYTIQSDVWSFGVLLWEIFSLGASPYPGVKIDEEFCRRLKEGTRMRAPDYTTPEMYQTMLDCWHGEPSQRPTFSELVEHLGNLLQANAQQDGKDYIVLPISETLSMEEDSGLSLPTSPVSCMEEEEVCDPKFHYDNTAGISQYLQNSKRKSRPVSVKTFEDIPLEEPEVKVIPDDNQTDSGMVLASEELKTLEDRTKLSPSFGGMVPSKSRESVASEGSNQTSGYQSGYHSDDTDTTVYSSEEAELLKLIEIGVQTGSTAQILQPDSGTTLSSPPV
Procedure, shortened: as §3

[10] = PK/PD in K562 xenograft model: compound concentration in tumor; format: in vivo, nude mice; details: nude, mouse, tumor tissue, po, 15 mg/kg
Procedure, shortened: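 In nude mice bearing K562 xenografts, tumor tissue was collected 2 h after one oral dose (5 or 15 mg/kg) of test compound. Compound concentration in tumor samples was quantified by LC-MS/MS.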

Human PBMC = assay: Cell proliferation assay; format: cell-based; details: read-out: Cell growth inhibition IC50, human lymphocyte, 72 hours
Procedure, shortened: as §1

SMILES: Cc1ccc(NC(=O)c2ccc3c(c2)CC[C@@H]3N2CCN(C)CC2)cc1C#Cc1cnc2ccc(Cl)nn12 [CT-721, (S)-N-(3-((6-chloroimidazo[1,2-b]pyridazin-3-yl)ethynyl)-4-methylphenyl)-1-(4-methylpiperazin-1-yl)-2,3-dihydro-1H-indene-5-carboxamide]
- cell cycle arrest (K562 cells [1]): pronounced G0/G1 phase arrest
- IC50 (Ba/F3-Bcr-abl^WT): 1.6 ± 0.3 nM
- Bcr-Abl and ERK phosphorylation in tumor [2]: almost complete inhibition
- levels of phosphorylated ERK1/2 and STAT5 [3]: dose-dependently repressed
- IC50 (HL-60): 1000 to 10000 nM
- IC50 (Abl (T315I)): 65 ± 6.2 nM
- koff (Abl enzyme [4]): 5.37e-05 s⁻¹
- IC50 (Abl enzyme [4]; IC50 for Abl kinase, Normal (no preincubation, 0 min)): 12.1 nM
- decrease of IC50 after preincubation (Abl enzyme [4]; from 12.1 nM to 1.3 nM, 120 min): 9 fold
- phosphorylation of Crkl (phosphorylation of Crkl): significantly inhibited
- late-phase apoptosis (K562 cells [5]): late-phase apoptosis was also observed
- AUC(0-inf) [6]: 5420 ng·h/mL
- Cmax [6]: 303 ng/mL
- Tmax [6]: 6.67 h
- half-life [6]: 8.83 h
- tumor growth (KU812 xenograft; after 5 days): notably inhibited with partial regression observed
- treated mice with complete tumor regression (KU812 xenograft; after 8 days): 50%
- treated mice with complete tumor regression (KU812 xenograft; after 18 days): 80%
- body weight of xenograft mice (KU812 xenograft; compared to the vehicle group): no significant body weight loss
- IC50 (MKN-45): 1000 to 10000 nM
- Ki (Abl enzyme [7]): 7.3 nM
- Ki' (Abl enzyme [7]; enzyme-ATP complex): 775 nM
- IC50 (MV-4-11): 232 ± 55 nM
- IC50 (PC-3): 1000 to 10000 nM
- phosphorylation of Bcr-Abl kinase ([8]; 10 nM): significantly suppressed
- phosphorylation of Bcr-Abl kinase ([8]; 100 nM): totally blocked
- duration of blockage of phosphorylation of Bcr-Abl and Crkl ([8]; time course, 100 nM): at least 24 hours
- IC50 (Kasumi-1): 53 ± 6 nM
- IC50 (PDGFRβ): 106 nM
- IC50 (Abl (WT)): 21.3 ± 1.1 nM
- IC50 (Ba/F3-Bcr-abl^T315I): 18.5 ± 12 nM
- IC50 (SMMC-7721): 1000 to 10000 nM
- IC50 [9]: > 10000 nM
- tumor growth inhibition (K562 xenograft; K562 xenograft, 5 mg/kg PO QD): 51.4%
- tumor growth inhibition (K562 xenograft; K562 xenograft, 15 mg/kg PO QD, 12 days): 76%
- mice completely cured, tumors disappeared completely (K562 xenograft; K562 xenograft, 45 mg/kg PO QD, 9 days, p < 0.01): 90%
- body weight of xenograft mice (K562 xenograft; K562 xenograft, 5, 15 and 45 mg/kg): without causing significant bodyweight loss
- IC50 (EGFR): 130 nM
- IC50 (c-Kit): 9.2 nM
- IC50 (VEGFR2): 48.9 nM
- concentration at 2 h [10]: 254 ng/mL
- IC50 (Human PBMC): 1000 to 10000 nM
